Measured values pooled from the literature.
Protocols differ between the studies behind these lines.
NT5E: 5'-nucleotidase (NT5E, Homo sapiens, UniProt P21589)

The inhibition of O=C(NS(=O)(=O)c1ccc(C(F)(F)F)cc1)c1cc2ccccc2n1Cc1ccc(Br)c2ccccc12 is reported as 17.2% (Xanthine dehydrogenase/oxidase (XDH, Bos taurus, UniProt P80457); enzyme activity; inhibitor; absorbance; 10 µM).
With CC(=O)ON=C1C=CC(=C(C#N)c2ccccc2)C=C1 the activity vs control was 87% (Dual specificity tyrosine-phosphorylation-regulated kinase 1A (Dyrk1a, Rattus norvegicus, UniProt Q63470); enzyme activity; inhibitor; ADP detection; 2 µM).
With Cc1cc(-c2ccccc2)c(C#N)c(SCC(=O)Nc2nccs2)n1 the inhibition was 91% (NT5E; enzyme activity; inhibitor; HPLC; 10 µM).
For COc1ccc2oc(-c3ccc4nc(N)oc4c3)c/c(=N\c3ccccc3NC(=O)CCN)c2c1, the remaining binding was 103% (Platelet-derived growth factor receptor alpha (PDGFRA, Homo sapiens, UniProt P16234); binding; 1 µM).
For CCCCC(=O)Nc1ccc(-c2ccc3ncn(CCC)c(=O)c3c2)cn1, the remaining binding was 53% (Phosphatidylinositol 4-kinase beta (PI4KB, Homo sapiens, UniProt Q9UBF8); binding; competition with immobilised ligand; 0.5 µM).
N#Cc1c(C(F)(F)F)cc(-c2ccccc2)nc1SCC(=O)Nc1cccnc1 has an inhibition of 40% (NT5E; enzyme activity; inhibitor; 10 µM).
For NC/C(=C\F)COc1cccc(Cn2c(=S)[nH]c(=O)c3[nH]cnc32)c1, the remaining activity was 81.1% (Lactoperoxidase (LPO, Bos taurus, UniProt P80025); enzyme activity; inhibitor; 2.5 µM).
With C1=C/COCc2cc(ccc2OCCN2CCCC2)Nc2nccc(n2)-c2cccc(c2)COC/1 the remaining signal was 60% (Cyclin-dependent kinase 13 (CDK13, Homo sapiens, UniProt Q14004); cell-free assay; 0.1 µM).
